Laboratory results published in ChEMBL document CHEMBL5303300, “EUbOPEN Chemogenomics Library - Multiplex” (2023).
Several values for one entry are separate records, joined by “and”; a condition that tells them apart may be missing. Equal values may be shown once.

Assays:
Format in all cases: toxicity, cell-based
Fibroblast = experiment: Multiplex assay against human fibroblast; settings: number of replicates 2
In short: (§1)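 Compound was added to live cells that had been stained at seeding with Hoechst33342, BioTracker Green Microtubule Cytoskeleton Dye, MitoTracker Red and Annexin V Alexa Fluor 680, and imaging followed on a CQ1 microscope at 37°C and 5% CO2. CellPathfinder machine-learning gating divided cells into Hoechst high-intensity objects or normal cells, normal cells into healthy, pyknosed or fragmented nuclei, and pyknosed cells into mitotic or apoptotic. Tubulin, mitochondrial-mass and membrane-permeability phenotypes are per cents of healthy-nucleus cells.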

HEK-293T = experiment: Multiplex assay against HEK293T; settings: human, number of replicates 2; in short: as §1
U2OS = experiment: Multiplex assay against U2OS; settings: human, number of replicates 2; in short: as §1
[1] = 12 h, 1 µM, compound concentration 1 uM
[2] = 12 h, 10 µM, compound concentration 10 uM
[3] = 24 h, 1 µM, compound concentration 1 uM
[4] = 24 h, 10 µM, compound concentration 10 uM
[5] = 48 h, 1 µM, compound concentration 1 uM
[6] = 48 h, 10 µM, compound concentration 10 uM

## O=C(Nc1ccc(Cl)c(-c2ccccn2)c1)c1cccc(COc2ccc(Br)cc2CNCCO)c1.O=CO
Fibroblast; [1]
  Population Apoptotic (%): 41% and 58%
  Population Fragmented Nuclei (%): 4% and 14%
  Population Healthy Nuclei (%): 72% and 56%
  Population Hoechst High Intensity Objects (%): 0% and 1%
  Population Membrane Permeable-Phenotype (%): 10% and 13%
  Population Mitochondria Different-Phenotype (%): 1% and 6%
  Population Mitotic Cells (%): 58% and 41%
  Population Normal (%): 100% and 98%
  Population Pyknosed Nuclei (%): 23% and 28%
  Population Tubulin-Different-Phenotype (%): 71% and 68%
  Total Cell Count: 208 and 161
Fibroblast; [2]
  Population Apoptotic (%): 46% and 42%
  Population Fragmented Nuclei (%): 15% and 17%
  Population Healthy Nuclei (%): 58%
  Population Hoechst High Intensity Objects (%): 0%
  Population Membrane Permeable-Phenotype (%): 21% and 16%
  Population Mitochondria Different-Phenotype (%): 6% and 14%
  Population Mitotic Cells (%): 53% and 57%
  Population Normal (%): 100% and 99%
  Population Pyknosed Nuclei (%): 25% and 24%
  Population Tubulin-Different-Phenotype (%): 83% and 85%
  Total Cell Count: 318 and 361
Fibroblast; [3]
  Population Apoptotic (%): 55% and 63%
  Population Fragmented Nuclei (%): 9% and 11%
  Population Healthy Nuclei (%): 69% and 58%
  Population Hoechst High Intensity Objects (%): 0%
  Population Membrane Permeable-Phenotype (%): 6% and 5%
  Population Mitochondria Different-Phenotype (%): 5% and 8%
  Population Mitotic Cells (%): 44% and 36%
  Population Normal (%): 99% and 100%
  Population Pyknosed Nuclei (%): 21% and 30%
  Population Tubulin-Different-Phenotype (%): 59% and 61%
  Total Cell Count: 224 and 146
Fibroblast; [4]
  Population Apoptotic (%): 76% and 81%
  Population Fragmented Nuclei (%): 10% and 6%
  Population Healthy Nuclei (%): 40% and 46%
  Population Hoechst High Intensity Objects (%): 0% and 1%
  Population Mitochondria Different-Phenotype (%): 40% and 50%
  Population Mitotic Cells (%): 23% and 18%
  Population Normal (%): 99% and 98%
  Population Pyknosed Nuclei (%): 49% and 47%
  Population Tubulin-Different-Phenotype (%): 82%
  Total Cell Count: 238 and 280
Fibroblast; [5]
  Population Apoptotic (%): 61% and 78%
  Population Fragmented Nuclei (%): 9% and 12%
  Population Healthy Nuclei (%): 72% and 64%
  Population Hoechst High Intensity Objects (%): 1%
  Population Membrane Permeable-Phenotype (%): 4% and 5%
  Population Mitochondria Different-Phenotype (%): 3% and 8%
  Population Mitotic Cells (%): 38% and 21%
  Population Normal (%): 98%
  Population Pyknosed Nuclei (%): 18% and 22%
  Population Tubulin-Different-Phenotype (%): 54% and 42%
  Total Cell Count: 215 and 165
Fibroblast; [6]
  Population Apoptotic (%): 95%
  Population Fragmented Nuclei (%): 9% and 8%
  Population Healthy Nuclei (%): 12% and 13%
  Population Hoechst High Intensity Objects (%): 0%
  Population Membrane Permeable-Phenotype (%): 38% and 27%
  Population Mitochondria Different-Phenotype (%): 23% and 41%
  Population Mitotic Cells (%): 4%
  Population Normal (%): 99%
  Population Pyknosed Nuclei (%): 78% and 77%
  Population Tubulin-Different-Phenotype (%): 66% and 75%
  Total Cell Count: 174 and 211
HEK-293T; [1]
  Population Apoptotic (%): 56% and 52%
  Population Fragmented Nuclei (%): 4% and 3%
  Population Healthy Nuclei (%): 76% and 80%
  Population Hoechst High Intensity Objects (%): 8% and 10%
  Population Membrane Permeable-Phenotype (%): 6% and 5%
  Population Mitochondria Different-Phenotype (%): 37% and 35%
  Population Mitotic Cells (%): 43% and 47%
  Population Normal (%): 91% and 89%
  Population Pyknosed Nuclei (%): 18% and 15%
  Population Tubulin-Different-Phenotype (%): 92% and 94%
  Total Cell Count: 417 and 613
HEK-293T; [2]
  Population Apoptotic (%): 85% and 73%
  Population Fragmented Nuclei (%): 0% and 7%
  Population Healthy Nuclei (%): 79% and 71%
  Population Hoechst High Intensity Objects (%): 11% and 13%
  Population Membrane Permeable-Phenotype (%): 1%
  Population Mitochondria Different-Phenotype (%): 91% and 83%
  Population Mitotic Cells (%): 14% and 26%
  Population Normal (%): 88% and 86%
  Population Pyknosed Nuclei (%): 19% and 21%
  Population Tubulin-Different-Phenotype (%): 81% and 95%
  Total Cell Count: 238 and 269
HEK-293T; [3]
  Population Apoptotic (%): 48% and 54%
  Population Fragmented Nuclei (%): 4% and 6%
  Population Healthy Nuclei (%): 85% and 82%
  Population Hoechst High Intensity Objects (%): 6% and 10%
  Population Membrane Permeable-Phenotype (%): 6%
  Population Mitochondria Different-Phenotype (%): 29% and 19%
  Population Mitotic Cells (%): 51% and 45%
  Population Normal (%): 93% and 89%
  Population Pyknosed Nuclei (%): 9% and 11%
  Population Tubulin-Different-Phenotype (%): 88% and 86%
  Total Cell Count: 566 and 806
HEK-293T; [4]
  Population Apoptotic (%): 82% and 80%
  Population Fragmented Nuclei (%): 4%
  Population Healthy Nuclei (%): 75% and 72%
  Population Hoechst High Intensity Objects (%): 16% and 15%
  Population Membrane Permeable-Phenotype (%): 1% and 2%
  Population Mitochondria Different-Phenotype (%): 95% and 89%
  Population Mitotic Cells (%): 17% and 19%
  Population Normal (%): 83% and 84%
  Population Pyknosed Nuclei (%): 19% and 23%
  Population Tubulin-Different-Phenotype (%): 74% and 91%
  Total Cell Count: 248 and 263
HEK-293T; [5]
  Population Apoptotic (%): 48% and 34%
  Population Fragmented Nuclei (%): 7% and 9%
  Population Healthy Nuclei (%): 87% and 85%
  Population Hoechst High Intensity Objects (%): 8% and 10%
  Population Membrane Permeable-Phenotype (%): 9% and 8%
  Population Mitochondria Different-Phenotype (%): 8% and 5%
  Population Mitotic Cells (%): 51% and 65%
  Population Normal (%): 91% and 89%
  Population Pyknosed Nuclei (%): 4%
  Population Tubulin-Different-Phenotype (%): 61% and 66%
  Total Cell Count: 894 and 1474
HEK-293T; [6]
  Population Apoptotic (%): 79% and 78%
  Population Fragmented Nuclei (%): 3% and 1%
  Population Healthy Nuclei (%): 71% and 68%
  Population Hoechst High Intensity Objects (%): 19% and 12%
  Population Membrane Permeable-Phenotype (%): 4% and 1%
  Population Mitochondria Different-Phenotype (%): 82% and 86%
  Population Mitotic Cells (%): 20% and 21%
  Population Normal (%): 80% and 87%
  Population Pyknosed Nuclei (%): 24% and 29%
  Population Tubulin-Different-Phenotype (%): 84% and 89%
  Total Cell Count: 339 and 305
U2OS; [1]
  Population Apoptotic (%): 71% and 88%
  Population Fragmented Nuclei (%): 11% and 3%
  Population Healthy Nuclei (%): 62% and 75%
  Population Hoechst High Intensity Objects (%): 0%
  Population Membrane Permeable-Phenotype (%): 47% and 48%
  Population Mitochondria Different-Phenotype (%): 23% and 66%
  Population Mitotic Cells (%): 28% and 11%
  Population Normal (%): 100%
  Population Pyknosed Nuclei (%): 25% and 20%
  Population Tubulin-Different-Phenotype (%): 82% and 87%
U2OS; [2]
  Population Apoptotic (%): 75% and 64%
  Population Healthy Nuclei (%): 44% and 72%
  Population Hoechst High Intensity Objects (%): 0%
  Population Membrane Permeable-Phenotype (%): 62% and 32%
  Population Mitochondria Different-Phenotype (%): 62% and 57%
  Population Mitotic Cells (%): 25% and 36%
  Population Normal (%): 100%
  Population Pyknosed Nuclei (%): 11% and 16%
  Population Tubulin-Different-Phenotype (%): 100% and 93%
U2OS; [3]
  Population Apoptotic (%): 69% and 82%
  Population Healthy Nuclei (%): 48% and 76%
  Population Hoechst High Intensity Objects (%): 0%
  Population Membrane Permeable-Phenotype (%): 31% and 45%
  Population Mitochondria Different-Phenotype (%): 57% and 69%
  Population Mitotic Cells (%): 30% and 17%
  Population Normal (%): 100% and 99%
  Population Pyknosed Nuclei (%): 33% and 20%
  Population Tubulin-Different-Phenotype (%): 100% and 84%
U2OS; [4]
  Population Apoptotic (%): 100% and 71%
  Population Healthy Nuclei (%): 51% and 63%
  Population Hoechst High Intensity Objects (%): 0%
  Population Membrane Permeable-Phenotype (%): 82% and 75%
  Population Mitochondria Different-Phenotype (%): 82% and 72%
  Population Normal (%): 100%
  Population Pyknosed Nuclei (%): 15% and 28%
  Population Tubulin-Different-Phenotype (%): 100% and 98%
U2OS; [5]
  Population Apoptotic (%): 69% and 89%
  Population Healthy Nuclei (%): 52% and 66%
  Population Hoechst High Intensity Objects (%): 2% and 0%
  Population Membrane Permeable-Phenotype (%): 40% and 46%
  Population Mitochondria Different-Phenotype (%): 52% and 59%
  Population Mitotic Cells (%): 30% and 10%
  Population Normal (%): 97% and 100%
  Population Pyknosed Nuclei (%): 27% and 30%
  Population Tubulin-Different-Phenotype (%): 92% and 65%
U2OS; [6]
  Population Apoptotic (%): 94% and 90%
  Population Healthy Nuclei (%): 15% and 28%
  Population Hoechst High Intensity Objects (%): 2% and 1%
  Population Membrane Permeable-Phenotype (%): 100% and 80%
  Population Mitochondria Different-Phenotype (%): 66% and 72%
  Population Mitotic Cells (%): 5% and 9%
  Population Normal (%): 97% and 98%
  Population Pyknosed Nuclei (%): 44% and 62%
  Population Tubulin-Different-Phenotype (%): 100% and 97%
